Active and inactive are the calls of the source. The rule behind the calls is not given here.
Tests used:
NCI/ADR-RES [1] = assay: Potentiation of adriamycin-induced cytotoxicity against human MCF7/ADR cells at 10 uM after 48 hrs by MTT assay; format: functional, cell-based
Procedure, shortened: (§1)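 ADM-resistant MCF-7/ADM or K562/ADM cells, grown in RPMI1640 with 10% FBS at 37 °C and 5% CO2, were seeded at 1 × 10^4 per well and held 24 h. Fixed peptide was added, followed by graded ADM concentrations, for 48 h. MTT was then given for 4 h at 37 °C, formazan dissolved in DMSO and absorbance read at 570 nm. Verapamil served as positive control.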

[2] = Increase in adriamycin uptake in human MCF7/ADR cells at 10 uM after 2.5 hrs by fluorescence spectrophotometry; format: ADME, cell-based; settings: nci/adr-res
Procedure, shortened: (§2)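 2 × 10^5 MCF-7/ADM or K562/ADM cells were co-incubated 2.5 h with ADM plus peptide, or with verapamil as comparator. After washing in cold PBS, cells were lysed in 0.75 M HCl/0.2% Triton X-100 in isopropanol. Lysate ADM fluorescence was measured by spectrofluorometry at ex 460/em 610 nm.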

K562/Adr [3] = assay: Potentiation of adriamycin-induced cytotoxicity against human K562/ADR cells at 10 uM after 48 hrs by MTT assay; format: functional, cell-based; procedure, shortened: as §1
[4] = Increase in adriamycin uptake in human K562/ADR cells at 10 uM after 2.5 hrs by fluorescence spectrophotometry; format: ADME, cell-based; procedure, shortened: as §2
[5] = Increase in adriamycin uptake in human K562/ADR cells at 10 uM after 2.5 hrs by fluorescence microscopy; format: ADME, cell-based
Procedure, shortened: (§3)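 2 × 10^5 MCF-7/ADM or K562/ADM cells were co-incubated 2.5 h with ADM plus peptide, or with verapamil as comparator. Cells were washed with cold PBS and ADM fluorescence was imaged by fluorescence microscopy.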

[6] = Increase in adriamycin uptake in human MCF7/ADR cells at 10 uM after 2.5 hrs by fluorescence microscopy; format: ADME, cell-based; settings: nci/adr-res; procedure, shortened: as §3
MCF7 [7] = assay: Induction of cytochrome c release in cytoplasm of human MCF7 cells at 8 uM incubated for 2 hrs by ELISA method (reference value: 44.1 +/- 2.7 ng); format: functional
K562/Adr [8] = assay: Potentiation of adriamycin-induced cytotoxicity against human K562/ADR cells at 1 uM after 48 hrs by MTT assay; format: functional, cell-based; procedure, shortened: as §1
MCF7 [9] = assay: Induction of cell membrane alteration in human MCF7 cells at 8 uM incubated for 30 mins by acridine orange/ethidium bromide double staining method; format: functional, cell-based
Procedure, shortened: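 MCF-7 cells were plated at 1 × 10^5/well and grown 24 h, then given peptide for 30 min. Cells were washed twice with PBS and stained 10 min in the dark with cold PBS containing acridine orange and ethidium bromide. Excess dye was washed off, then cells were imaged by fluorescence microscopy. Red EB staining marks membrane-compromised cells.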

K562 = assay: Anticancer activity against human K562 cells after 48 hrs by MTT assay; format: functional, cell-based; settings: K562, 48 h
Procedure, shortened: (§4)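 Cells grown in RPMI1640 with 10% heat-inactivated FBS and 1% penicillin-streptomycin at 37 °C, 5% CO2. Log-phase cells were seeded at 5 × 10^3/well 24 h before treatment, exposed to a range of peptide concentrations for 48 h, then given MTT for 4 h. Formazan was dissolved in DMSO and A490 read. Survival was computed relative to untreated wells, and IC50 taken from the survival curve.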

[10] = Increase in adriamycin uptake in human MCF7/ADR cells at 1 uM after 2.5 hrs by fluorescence spectrophotometry; format: ADME, cell-based; settings: nci/adr-res; procedure, shortened: as §2
[11] = Increase in adriamycin uptake in human MCF7/ADR cells at 1 uM after 2.5 hrs by fluorescence microscopy; format: ADME, cell-based; settings: nci/adr-res; procedure, shortened: as §3
[12] = Cytotoxicity against human GES-1 cells after 48 hrs by MTT assay; format: cell-based; settings: GES1, 48 h; procedure, shortened: as §4
MCF7 [13] = assay: Induction of mitochondrial membrane potential depolarization in human MCF7 cells at 8 uM incubated for 2 hrs by JC1 staining; format: functional, cell-based
Procedure, shortened: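 MCF-7 cells plated at 1 × 10^5 per well, grown 24 h, then exposed to peptide for 2 h. Mitochondrial membrane potential was assessed with a JC-1 mitochondrial membrane potential kit. Green (monomer) and red (J-aggregate) fluorescence were imaged, with merged orange taken as normal potential.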

[14] = Retention time of the compound by UPLC method; format: physicochemical
MCF7 [15] = assay: Induction of cytochrome c release in mitochondria of human MCF7 cells at 8 uM incubated for 2 hrs by ELISA method (reference value: 347.8 +/- 14.5 ng); format: functional
[16] = Increase in adriamycin uptake in human K562/ADR cells at 1 uM after 2.5 hrs by fluorescence spectrophotometry; format: ADME, cell-based; procedure, shortened: as §2
MCF7 [17] = assay: Anticancer activity against human MCF7 cells after 48 hrs by MTT assay; format: functional, cell-based; settings: MCF7, 48 h; procedure, shortened: as §4
MCF7 [18] = assay: Induction of cell membrane morphology changes in human MCF7 cells at 8 uM incubated for 30 mins by scanning electron microscopy; format: functional, cell-based
Procedure, shortened: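 MCF-7 cells were grown 24 h on coverslips at 1 × 10^5/well and exposed to peptide for 30 min. Cells were gently PBS-washed, fixed in 2.5% glutaraldehyde, and examined by scanning electron microscopy.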

MCF7 [19] = assay: Antimigratory activity in human MCF7 cells assessed as inhibition of cell migration at 1 uM incubated for 48 hrs by wound healing assay; format: functional, cell-based
Procedure, shortened: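 MCF-7 cells were seeded at 2 × 10^5/well and grown 24 h to 90% confluence. A cell-free gap was scratched, and cells migrated in serum-free medium with peptide for 48 h. Wound closure was photographed at 0 h and 48 h.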

NCI/ADR-RES [20] = assay: Potentiation of adriamycin-induced cytotoxicity against human MCF7/ADR cells at 1 uM after 48 hrs by MTT assay; format: functional, cell-based; procedure, shortened: as §1
[21] = Toxicity in rabbit erythrocytes assessed as induction of hemolysis at 160 uM incubated for 1 hr by microplate reader assay; format: cell-based, Oryctolagus cuniculus; settings: erythrocyte
Procedure, shortened: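 Rabbit red blood cells in PBS were mixed 1:1 by volume with peptide solution and incubated 1 h at 37 °C, then spun at 1000 g for 5 min. Hemoglobin in the supernatant was read at 540 nm. PBS defined 0% hemolysis and 0.1% Triton X-100 defined 100%.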

[22] = Increase in adriamycin uptake in human K562/ADR cells at 1 uM after 2.5 hrs by fluorescence microscopy; format: ADME, cell-based; procedure, shortened: as §3
[23] = Anticancer activity against human MCF7/ADR cells after 48 hrs by MTT assay; format: functional, cell-based; settings: NCI/ADR-RES; procedure, shortened: as §4
[24] = Drug uptake in cytosol of human MCF7 cells at 8 uM incubated for 5 mins or 30 mins by fluorescein isothiocyanate labeling based fluorescence microscopy; format: ADME, cell-based
Procedure, shortened: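 MCF-7 cells were plated at 1 × 10^5/well and grown 24 h, then exposed to FITC-labeled peptides for 5 min or 30 min. Cells were washed three times with cold PBS, and intracellular fluorescence was imaged by fluorescence microscopy.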

[25] = Anticancer activity against human K562/ADR cells after 48 hrs by MTT assay; format: functional, cell-based; procedure, shortened: as §4
MCF7 [26] = assay: Induction of cytochrome c release in human MCF7 cells at 8 uM incubated for 2 hrs by ELISA method (reference value: 364.2 +/- 20.5 ng); format: functional
MCF7 [27] = assay: Antimigratory activity in human MCF7 cells assessed as inhibition of cell migration at 1 uM incubated for 48 hrs by transwell migration assay; format: functional, cell-based
Procedure, shortened: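 Transwell chambers with a porous membrane separating upper and lower compartments. 4 × 10^4 MCF-7 cells were placed in the upper chamber in peptide-containing medium and incubated 48 h. Cells that reached the lower membrane surface were counted.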

MCF7 [28] = assay: Induction of cytochrome c release in extracellular region of human MCF7 cells at 8 uM incubated for 2 hrs by ELISA method (reference value: 15.7 +/- 0.77 ng); format: functional

Compound: COc1ccc(CCN(C)CCCC(C#N)(c2ccc(OC)c(OC)c2)C(C)C)cc1OC (centres undefined) [VERAPAMIL]
- Activity (NCI/ADR-RES [1]): Active
- Activity [2]: Active
- Activity (K562/Adr [3]): Active
- Activity [4]: Active
- Activity [5]: Active
- Activity [6]: Active

Compound: H-VKRFKKFFRKLKKKV-NH2
- Activity (MCF7 [7]): 59.6 ng
- Activity (K562/Adr [8]): Active
- Activity (MCF7 [9]): Active
- IC50 (K562): 5.5 µM
- Activity [10]: Active
- Activity [11]: Active
- IC50 [12]: 123 µM
- Activity (MCF7 [13]): Active
- Retention_time [14]: 3.22 min
- Activity (MCF7 [15]): 303.2 ng
- Activity [16]: Active
- IC50 (MCF7 [17]): 8.3 µM
- Activity (MCF7 [18]): Active
- inhibition (MCF7 [19]): Active
- Activity (NCI/ADR-RES [20]): Active
- Activity [21]: Non-toxic
- Activity [22]: Active
- IC50 [23]: 8.6 µM
- Drug uptake [24]: Active
- IC50 [25]: 5.5 µM
- Activity (MCF7 [26]): 359.1 ng
- inhibition (MCF7 [27]): Active
- Activity (MCF7 [28]): 15 ng

From ChEMBL document CHEMBL3351585, “Design, synthesis and biological evaluation of novel peptides with anti-cancer and drug resistance-reversing activities” (Eur J Med Chem, 2015)
